The source of these data is ChEMBL document CHEMBL1138791, “Acyl sulfonamide anti-proliferatives: benzene substituent structure-activity relationships for a novel class of antitumor agents” (J Med Chem, 2004).

Test [1] relates to L1210. Put plainly: Diameter of zone of inhibition for cell colony formation of leukemia L1210 at the dose of 190 ug; Range is 0-5.525. Format: functional, Mus musculus. In short, it runs like this: (§1)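 Soft agar disk diffusion: leukemia (L1210), solid tumor (HCT116, or colon H15) and normal fibroblast cells seeded in soft agar in separate 60 mm dishes. Compound applied to a filter paper disk (dose in μg/disk) set on the agar. Colony-formation inhibition zones read after 6–7 days at 37 °C. 200 zone units = 6.5 mm; 950 = total inhibition; a range marks partial colony shrinkage. n > 2 unless noted.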

Test [2] is described as follows: Diameter of zone of inhibition for cell colony formation of normal fibroblast at the dose of 190 ug; Range is 0-13.65. Type of test: functional, Homo sapiens. In a few lines:
as §1

A further test deals with MCF7. Briefly: Growth inhibitory activity against human breast MCF-7 cell line. Format: functional. In short, it runs like this: (§2)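 Cell-line screen run at NCI by published procedures. […] The mean graph midpoint is taken across all human cancer cell lines successfully tested.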
Test [3] concerns HCT-116. Briefly: Growth inhibitory activity against human colon HCT116 cell line. Format: functional. In short, it runs like this:
as §2

For a further test, the system named is HT-29. Briefly: Growth inhibitory activity against human colon HT-29 cell line. Format: functional. In a few lines: as §2
Test [4] deals with Panel (Carcinoma cell lines). Briefly: Mean graph mid point value for cytotoxic activity against human cancer cell lines was determined. Type of test: functional. In a few lines:
as §2

A further test has as its system RXF 393. Put plainly: Growth inhibitory activity against human renal RXF-393 cell line. Format: functional. In a few lines: as §2
In test [5] the test system is HCT-116. Put plainly: Diameter of zone of inhibition for cell colony formation of solid tumor HCT116 at the dose of 190 ug. Format: functional, Homo sapiens. In short, it runs like this: as §1
In a further test the test system is SW-620. Put plainly: Growth inhibitory activity against human colon SW620 cell line. Type of test: functional. In a few lines: as §2
Another test deals with HL-60. Put plainly: Growth inhibitory activity against human leukemia HL-60 (TB) cell line. Further details: unit not given here. Format: functional.
Another test has as its system NCI-H522. Briefly: Growth inhibitory activity against human lung NCI-H522 cell line. Type of test: functional. In short, it runs like this:
as §2

Test [6] relates to L1210. Briefly: Diameter of zone of inhibition for cell colony formation of leukemia L1210 at the dose of 190 ug; Range is 0-6.825. Type of test: functional, Mus musculus. In short, it runs like this: as §1
Test [7] is described as follows: Diameter of zone of inhibition for cell colony formation of normal fibroblast at the dose of 190 ug; Range is 0-8.775. Format: functional, Homo sapiens. In short, it runs like this: as §1
Another test relates to Mus musculus. Put plainly: Tumor growth delay of human HCT116 colorectal carcinoma in mice after intravenous administration at dose of 100 mg/kg. Format: functional.
The subject of test [8] is L1210. Briefly: Diameter of zone of inhibition for cell colony formation of leukemia L1210 at the dose of 190 ug. Format: functional, Mus musculus. In a few lines:
as §1

Test [9] in a line: Diameter of zone of inhibition for cell colony formation of normal fibroblast at the dose of 190 ug; Range is 0-10.25. Type of test: functional, Homo sapiens. In a few lines: as §1
In test [10] the test system is HCT-116. Put plainly: Diameter of zone of inhibition for cell colony formation of solid tumor HCT116 at the dose of 190 ug; Range is 22.75-24.375. Format: functional, Homo sapiens. In short, it runs like this: (§3)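 HCT116, L1210 leukaemia and normal fibroblast cells were seeded in soft agar in separate 60 mm dishes. The compound was applied to a filter-paper disk laid on the agar. Colony-formation inhibition zones were read after 6–7 days at 37 °C and expressed in zone units (200 units = 6.5 mm; 950 = total inhibition; 0 = none). n > 2 unless otherwise indicated.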

The subject of test [11] is L1210. Briefly: Diameter of zone of inhibition for cell colony formation of leukemia L1210 at the dose of 200 ug; Range is 0-9.1. Type of test: functional, Mus musculus. In short, it runs like this: as §1
Test [12] relates to HCT-116. Put plainly: Diameter of zone of inhibition for cell colony formation of solid tumor HCT116 at the dose of 200 ug. Type of test: functional, Homo sapiens. In short, it runs like this: as §3
A short description of test [13]: Diameter of zone of inhibition for cell colony formation of normal fibroblast at the dose of 200 ug; Range is 0-16.9. Format: functional, Homo sapiens. In short, it runs like this:
as §1

Test [14] can be described thus: Diameter of zone of inhibition for cell colony formation of normal fibroblast at the dose of 200 ug; Range is 0-11.7. Format: functional, Homo sapiens. In a few lines:
as §1

Test [15] deals with L1210. Briefly: Diameter of zone of inhibition for cell colony formation of leukemia L1210 at the dose of 200 ug. Format: functional, Mus musculus. In a few lines:
as §1

Test [16] has as its system L1210. Put plainly: Diameter of zone of inhibition for cell colony formation of leukemia L1210 at the dose of 200 ug; Range is 1.3-5.85. Type of test: functional, Mus musculus. In a few lines: as §1
For test [17], the system named is L1210. Briefly: Diameter of zone of inhibition for cell colony formation of leukemia L1210 at the dose of 210 ug. Type of test: functional, Mus musculus. In a few lines: as §1
Test [18] concerns HCT-116. Briefly: Diameter of zone of inhibition for cell colony formation of solid tumor HCT116 at the dose of 210 ug. Format: functional, Homo sapiens. In short, it runs like this:
as §3

Test [19] is described as follows: Diameter of zone of inhibition for cell colony formation of normal fibroblast at the dose of 210 ug. Type of test: functional, Homo sapiens. In short, it runs like this: as §1
A short description of test [20]: Diameter of zone of inhibition for cell colony formation of normal fibroblast at the dose of 210 ug; Range is 0-6.5. Type of test: functional, Homo sapiens. In short, it runs like this:
as §1

Test [21] deals with L1210. Put plainly: Diameter of zone of inhibition for cell colony formation of leukemia L1210 at the dose of 190 ug; Range is 3.75-4.875. Type of test: functional, Mus musculus. In a few lines:
as §1

A short description of test [22]: Diameter of zone of inhibition for cell colony formation of normal fibroblast at the dose of 190 ug; Range is 0-6.5. Format: functional, Homo sapiens. In a few lines:
as §1

In test [23] the test system is L1210. Put plainly: Diameter of zone of inhibition for cell colony formation of leukemia L1210 at the dose of 200 ug; Range is 0-6.5. Type of test: functional, Mus musculus. In short, it runs like this:
as §1

Test [24] is described as follows: Diameter of zone of inhibition for cell colony formation of normal fibroblast at the dose of 200 ug; Range is 0-2.6. Format: functional, Homo sapiens. In short, it runs like this:
as §1

Test [25] in a line: Diameter of zone of inhibition for cell colony formation of normal fibroblast at the dose of 210 ug; Range is 0-13. Format: functional, Homo sapiens. In a few lines: as §1
The subject of test [26] is L1210. Briefly: Diameter of zone of inhibition for cell colony formation of leukemia L1210 at the dose of 210 ug; Range is 0-11.375. Format: functional, Mus musculus. In short, it runs like this:
as §1

In the case of `COc1ccc(S(=O)(=O)NC(=O)c2ccc(Cl)cc2Cl)cc1`, the Inhibition in the test on L1210 [1] stood at 5.52 mm; in test [2], 13.65 mm; in the test with HCT-116 [5], 21.12 mm. Moreover, the GI50 in the test with MCF7 was 23.9 µM; in the test with HCT-116 [3] it was 3.5 µM; in the test on HT-29 it was 41.5 µM; with RXF 393, 6.4 µM; in the test with SW-620, 9.5 µM; in the test on HL-60, 38.9. The compound also came in with a GI50 in the test on NCI-H522 of 39.6 µM. This compound also came in with an MGM in [4] of 28.8.
With `O=C(NS(=O)(=O)c1ccc(Br)c(Br)c1)c1ccc(Cl)cc1Cl`, the Inhibition with L1210 [6] was 6.82 mm; with HCT-116 [5], 13.84 mm; in test [7], 8.77 mm.
The compound `CCc1c2c(nc3ccc(OC(=O)N4CCC(N5CCCCC5)CC4)cc13)-c1cc3c(c(=O)n1C2)COC(=O)[C@]3(O)CC.Cl` gave a Growth delay with Mus musculus of 15 days.
With `Cc1cc(Br)ccc1C(=O)NS(=O)(=O)c1ccc(Cl)cc1`, the Inhibition is listed as 0 mm in the test with L1210 [8], 10.25 mm in test [9] and 24.37 mm in the test with HCT-116 [10].
On to `O=C(NS(=O)(=O)c1ccc(F)cc1)c1ccc(Cl)cc1Cl`, for which the Inhibition came to 9.1 mm in the test on L1210 [11], 28.6 mm in the test on HCT-116 [12] and 16.9 mm in test [13].
Turning to `O=C(NS(=O)(=O)c1ccc(Cl)cc1)c1ccc(C(F)(F)F)cc1C(F)(F)F`, the results for the Inhibition (with HCT-116 [12]; in [14]; in the test with L1210 [15]) were 16.9 mm, 11.7 mm and 0 mm, respectively.
Turning to `O=C(NS(=O)(=O)c1ccc(Cl)c(Cl)c1)c1ccc(Cl)cc1Cl`, the Inhibition was 18.2 mm in the test with HCT-116 [12], 11.7 mm in [14] and 5.85 mm with L1210 [16].
As to `O=C(NS(=O)(=O)c1ccccc1Cl)c1ccc(Cl)cc1Cl`, the Inhibition (with L1210 [17]; with HCT-116 [18]; in [19]) was 0 mm each time.
Turning to `COc1ccc(S(=O)(=O)NC(=O)c2ccc(Cl)cc2Cl)cc1OC`, the figures for the Inhibition (in the test on L1210 [17]; in [20]; in the test on HCT-116 [18]) were 0 mm, 6.5 mm and 16.25 mm, respectively.
For `O=C(NS(=O)(=O)c1cccc(Cl)c1)c1ccc(Cl)cc1Cl`, the Inhibition in the test on L1210 [21] came out at 4.87 mm; in the test on HCT-116 [5] it was 16.73 mm; in test [22], 6.5 mm.
`COC(=O)c1ccc(S(=O)(=O)NC(=O)c2ccc(Cl)cc2Cl)cc1`: the Inhibition was found to be 6.5 mm with L1210 [23], 2.6 mm in test [24] and 21.12 mm with HCT-116 [12].
Consider `CN(C)c1ccc(S(=O)(=O)NC(=O)c2ccc(Cl)cc2Cl)cc1`, for which the figures for the Inhibition (in [25]; in the test on L1210 [26]; with HCT-116 [18]) were 13 mm, 11.37 mm and 28.75 mm, respectively.
